Numbered stars: 1 amine (or outer) side, 2 acyl side, 3 side chain; on linkers, the order of the positions; unused ones are H or OH. Square brackets hold non-standard residues; d marks the D form. Side chains are listed from the residue outwards. Peptide text beside a SMILES is read from it. * marks the point of attachment. X1 = N=C(N)NCCC[C@H](N)CN*; ΔPro = O=C(O)[C@@H]1C=CCN1; Dab = NCC[C@H](N)C(=O)O; CO = O=C([*:1])[*:2]
Experiments:
Neuropilin-1 = Neuropilin-1 (Homo sapiens, UniProt O14786); experiment: Inhibition of biotinylated human VEGF-A165 binding to recombinant human NRP1 receptor after 2 hrs by chemiluminescence analysis relative to control
Procedure, shortened: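 ELISA-like competition format with chemiluminescent read-out of VEGF-A165 bound to NRP-1 in the presence of test peptidomimetic.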

[1] = Retention time in human plasma treated with 1 uM (S)-2-((S)-1-((S)-1-((S)-2-amino-6-(3-((S)-2-amino-5-guanidinopentyl)ureido)hexanoyl)pyrrolidine-2-carbonyl)pyrrolidine-2-carboxamido)-5-guanidinopentanoic acid at 1 uM after 96 hrs by LC-MS analysis; type: ADME, cell-free
Procedure, shortened: (§1)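 Compounds incubated in human plasma at 37 °C; aliquots withdrawn at selected time intervals up to 96 h and analysed by RP-HPLC and LC-MS to follow parent loss and the fragments formed.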

[2] = Retention time in human plasma treated with 1 uM (S)-5-guanidino-2-((S)-1-((6S,15S,18R)-1,6,15-triamino-18-(2-aminoethyl)-1-imino-9,16-dioxo-2,8,10,17-tetraazanonadecane)-2,3-dihydro-1H-pyrrole-2-carboxamido)pentanoic acid at 1 uM after 96 hrs by LC-MS analysis; type: ADME, cell-free; procedure, shortened: as §1
[3] = Drug metabolism in human plasma assessed as (S)-2-amino-6-(3-((S)-2-amino-5-guanidinopentyl)ureido)hexanoic acid metabolite formation at 1 uM after 96 hrs by LC-MS analysis; type: ADME, cell-free; procedure, shortened: as §1
[4] = Stability in human plasma assessed as enzymatic cleavage of Lys(epsilon)-Arg(U) bond at 1 uM after 96 hrs by LC-MS analysis; type: ADME, cell-free; procedure, shortened: as §1
[5] = Metabolic stability in human plasma assessed as compound remaining at 1 uM after 96 hrs by RP-HPLC and LC-MS analysis relative to control; type: ADME, cell-free; settings: read-out: Stability; procedure, shortened: as §1

Chain of Neuropilin-1 (O14786 whole entry): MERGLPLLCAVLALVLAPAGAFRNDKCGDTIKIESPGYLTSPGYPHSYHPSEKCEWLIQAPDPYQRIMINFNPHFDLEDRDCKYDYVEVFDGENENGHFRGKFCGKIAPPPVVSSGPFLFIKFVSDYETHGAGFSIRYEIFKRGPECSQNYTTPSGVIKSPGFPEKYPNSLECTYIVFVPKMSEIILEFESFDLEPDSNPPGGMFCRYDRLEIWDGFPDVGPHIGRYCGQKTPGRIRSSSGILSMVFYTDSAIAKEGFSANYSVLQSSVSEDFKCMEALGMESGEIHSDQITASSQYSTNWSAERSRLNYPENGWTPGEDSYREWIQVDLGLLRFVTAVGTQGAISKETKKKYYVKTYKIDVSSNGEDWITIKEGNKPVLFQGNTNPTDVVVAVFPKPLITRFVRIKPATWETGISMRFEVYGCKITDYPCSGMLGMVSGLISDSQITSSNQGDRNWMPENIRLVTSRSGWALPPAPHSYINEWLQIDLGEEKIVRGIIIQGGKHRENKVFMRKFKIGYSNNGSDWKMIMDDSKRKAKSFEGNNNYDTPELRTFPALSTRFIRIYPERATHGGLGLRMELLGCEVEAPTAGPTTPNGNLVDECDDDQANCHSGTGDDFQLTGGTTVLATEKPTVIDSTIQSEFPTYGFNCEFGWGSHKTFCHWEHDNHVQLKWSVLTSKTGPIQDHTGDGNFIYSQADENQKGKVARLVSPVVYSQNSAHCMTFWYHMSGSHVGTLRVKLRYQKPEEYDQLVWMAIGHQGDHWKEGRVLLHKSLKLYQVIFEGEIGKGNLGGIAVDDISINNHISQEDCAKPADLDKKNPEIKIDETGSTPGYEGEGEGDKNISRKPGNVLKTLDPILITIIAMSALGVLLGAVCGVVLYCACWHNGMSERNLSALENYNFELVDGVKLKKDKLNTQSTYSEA

Row | IC50 (Neuropilin-1) [µM] | Retention_time [2] [min] | further results | Compound
1 | 26 | – | – | N=C(N)NCCC[C@H](N)CNC(=O)NCCCC[C@H](N)C(=O)N[C@H](CCN)C(=O)N1CC[C@H]1C(=O)N[C@@H](CCCNC(=N)N)C(=O)O
2 | – | 2.92 | Retention_time [1]: 3 min | N=C(N)NCCC[C@H](N)CNC(=O)NCCCC[C@H](N)C(=O)O
3 | 7.7 | – | Drug metabolism [3]: Metabolite_Detected; Stability [4]: Stable; remaining at 96 h, 1 µM [5]: 40 to 45% | N=C(N)NCCC[C@H](N)CNC(=O)NCCCC[C@H](N)C(=O)N1CCC[C@H]1C(=O)N1CCC[C@H]1C(=O)N[C@@H](CCCNC(=N)N)C(=O)O (H-K([CO-X1])PPR-OH)
4 | 5.4 | – | – | N=C(N)NCCC[C@H](N)CNC(=O)NCCCC[C@H](N)C(=O)N[C@H](CCN)C(=O)N1C2CCCCC2C[C@H]1C(=O)N[C@@H](CCCNC(=N)N)C(=O)O (stereo not given in full)
5 | – | 9.02 | – | N=C(N)NCCC[C@H](N)CNC(=O)NCCCC[C@H](N)C(=O)N[C@@H](CCN)C(=O)N1CC=C[C@H]1C(=O)O
6 | – | 0.98 | – | N=C(N)NCCC[C@H](NC(=O)[C@@H]1C=CCN1C(=O)[C@@H](N)CCN)C(=O)O (H-[Dab]-[ΔPro]-Arg-OH)
